TRAIL sens C8: sensitizes caspase-8 expressing cells to TRAIL; 1% of 360,000 active; inhibition (viability loss, TRAIL sensitization), % at 10 µM; NB7+C8 cells + TRAIL, ATPlite viability luminescence;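 active = compounds causing at least 50% loss of cell viability in the single-dose screen, relative to plate controls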
beta cell repl: inducers of beta-cell replication in MIN6 cells | MIN6 cells proliferation, ATPlite luminescence, 48 h; cells starved in 0.2% serum; 100% = growth in 10% serum | proliferation, % at 10 µM | 0.29% of 330,000 active;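 active = compounds whose signal lies at least 3.5 SD above the mean of all wells on their plate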;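 note: 0% = DMSO-treated cells in low-serum medium and 100% = 10% serum control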
iPSC survival up: hiPSC single-cell survival enhancement; ATPlite luminescence; 100% = ROCK inhibitor wells, 0% = DMSO; survival enhancement, % at 20 µM; 0.044% of 360,000 active; AID 602274; in the data active = survival enhancement above about 18%;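 note: cells exposed to compounds for 16 hours before the ATP read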
PPC-1+TRAIL kill: kills PPC-1 cancer cells in the presence of TRAIL; 0.41% of 220,000 active; cell killing (% activity), % at 4 µM or 5 µM; AID 1443; PPC-1 cells + TRAIL, ATPLite viability luminescence;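 active = cell killing above 50% in the first pass at 4 µM, then a duplicate retest at 5 µM averaging 50% or more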;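 note: plate controls were cells with TRAIL plus DMSO for no effect and medium-only wells lacking cells for full effect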
FLuc stim CS: affects firefly luciferase, flagging false hits in luciferase stimulation screens. activation factor at 10 µM. ATPlite luciferase biochemical, luminescence, 10 min; 0 = ATP-free wells, 1 = DMSO control. 200,000 tested, under 10 active. P08659;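 active = luciferase activation factor, scaled between plate controls, of at least 2 with compound at 10 µM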
Target sequence (P08659 whole entry, looked up): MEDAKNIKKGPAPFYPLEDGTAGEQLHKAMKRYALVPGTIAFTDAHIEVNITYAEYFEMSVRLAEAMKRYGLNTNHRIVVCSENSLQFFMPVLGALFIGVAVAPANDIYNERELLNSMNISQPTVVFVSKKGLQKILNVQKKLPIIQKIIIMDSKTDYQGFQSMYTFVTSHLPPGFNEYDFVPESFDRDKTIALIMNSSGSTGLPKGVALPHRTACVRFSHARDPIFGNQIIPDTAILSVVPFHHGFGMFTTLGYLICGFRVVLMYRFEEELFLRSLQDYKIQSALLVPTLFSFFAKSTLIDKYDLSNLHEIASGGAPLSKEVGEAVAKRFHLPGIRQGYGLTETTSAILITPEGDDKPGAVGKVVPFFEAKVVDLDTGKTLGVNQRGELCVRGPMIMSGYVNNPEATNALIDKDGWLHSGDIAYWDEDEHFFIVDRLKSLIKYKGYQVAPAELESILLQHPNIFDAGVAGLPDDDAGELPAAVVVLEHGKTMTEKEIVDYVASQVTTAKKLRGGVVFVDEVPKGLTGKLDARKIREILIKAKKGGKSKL
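Assay system: Luciferase/luciferin reagent mix; Medium: PBS as buffer for the ATP substrate; Dosing: test compounds dosed from 2 mM stocks in 100% DMSO; Times: 10 min, room temperature; Signal: luminescence from luciferase reaction; Read-out: luciferase activation; Controls: No-ATP low control, compound-free enzyme-plus-ATP high control.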
FLuc inhib CS: counter-screen for luciferase assay inhibitors: firefly luciferase inhibition | P08659 | AID 1006 | inhibition, % at 10 µM | 1.5% of 200,000 active | ATPLite firefly luciferase biochemical luminescence, 10 min;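 active = inhibition above about 50% when tested at 10 µM, limit read from the data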
Numbers without * were called inactive; x = no result shown. Rows were chosen to be rich in hits. Some 1.8% of all compounds tested hit in one or more screens of this group.

SMILES	TRAIL sens C8	beta cell repl	iPSC survival up	PPC-1+TRAIL kill	FLuc stim CS	FLuc inhib CS
Oc1ccc(-c2cn3ccccc3n2)cc1O	26.0	-2.8	-0.1	x	x	x
CC(=O)Nc1ccc(N=Cc2c(O)c(C(=O)Nc3ccccc3)cc3ccccc23)cc1	x	-6.0	x	-0.9	0.1	94.9*
COC(=O)/C=C/c1ccsc1NC(C)=O	12.4	-3.6	-0.3	28.0	1	-1.7
Cc1cc(C)cc(C(O)c2ncc(-c3ccc(C(F)(F)F)cc3)[nH]2)c1 (centres undefined)	-5.5	x	-1.9	x	x	x
O=c1oc2ccccc2cc1-c1csc(Nc2nc3c(F)cccc3s2)n1	53.3*	-3.2	-1.0	-1.3	0.9	8.7
Cc1cccc(Nc2nc(N)nc(CCl)n2)c1C	93.7*	-2.4	-0.9	39.4	x	x
O=C(C=Cc1ccc2c(c1)OCO2)c1ccccc1	1.5	x	-3.1	x	x	x
CC(=O)Nc1ccc(S(=O)(=O)NC2(C(F)(F)F)C(=O)Nc3c2c(=O)[nH]c(=O)n3C)cc1 (centres undefined)	-11.2	-0.1	1.3	1.5	1	-4.6
COc1ccc(-c2nnc(SCC(=O)c3cc(C)n(Cc4cccs4)c3C)o2)cc1	-5.4	-1.0	0.3	5.5	1	-0.5
O=C(Nc1ccccn1)c1onc2c1CCCC2	76.7*	-3.8	-3.0	67.1*	0.1	86.7*
CCC(CCC(=O)NNC(=O)Cc1ccc([N+](=O)[O-])cc1)C(=O)O (centres undefined)	3.8	1.9	0.7	3.4	x	x
COc1ccc(N(C(=O)CNC(=O)c2cccs2)C(C(=O)NCC2CCCO2)c2ccccc2)cc1OC (centres undefined)	-5.8	-1.5	-0.6	-4.9	1	-0.2
O=C(NCCc1cccc(Cl)c1)c1ccc2c(c1)OCO2	56.7*	-6.6	-0.6	x	x	x
Cc1ccn2cc(-c3cccc(NC(=O)C(C)C)c3)nc2c1	23.4	-2.5	-2.1	2.6	0.4	57.2*
COc1ccccc1C=NNC(=O)NN=Cc1ccccc1OC	65.5*	x	-3.9	x	x	x
O=C(c1ccc(O)c(Cl)c1)N1CCN(S(=O)(=O)c2ccccc2)CC1	-4.9	1.0	-0.2	x	x	x
CC(C)(C)c1ccc(C(=O)Nc2ccc(Cl)cc2)cc1	20.3	-2.1	-2.5	22.2	0.7	26.4
COc1ccc(C(=O)Nn2c(SCC(=O)N3CCC(C)CC3)nc3ccccc3c2=O)cc1	52.4*	-5.5	-4.1	49.3	0.2	75.1*
Cc1ccccc1NC(=O)Cc1nc(COC(=O)c2ccc(S(C)(=O)=O)c([N+](=O)[O-])c2)cs1	54.4*	-7.6	17.5	x	x	x
Cc1cccc(C(=O)OCC(=O)c2ccc3c(c2)OCCO3)c1O	36.3	-4.4	0.4	x	x	x
Cc1ccc(C(=O)Nc2ccc3c(c2)OCCO3)c(C)c1	87.4*	-4.2	-0.9	x	x	x
Cc1nonc1C(=O)N/N=C/c1ccc(O)cc1O	56.3*	-2.3	1.4	x	0.9	6.5
NS(=O)(=O)c1ccc(CCNC(=O)CSc2nc3ccccc3c(=O)n2CCC(=O)N2CCCCC2)cc1	-6.3	-2.8	2.8	-8.8	0.5	53.3*
O=c1/c(=C/c2ccc(O)cc2)sc2n1CCCN=2	5.7	-1.8	-1.4	0.1	0.8	17.9
C/C(=N\NC(=O)c1ccc(F)cc1)c1ccccn1	55.0*	-5.2	-0.7	x	x	x
SMILES	TRAIL sens C8	beta cell repl	iPSC survival up	PPC-1+TRAIL kill	FLuc stim CS	FLuc inhib CS
COc1cc(NC(=O)c2cc3cccc(OC)c3o2)cc(C(=O)Nc2cccc(C(F)(F)F)c2)c1	51.2*	-8.1	-0.1	31.8	x	x
CCN1CCN(CCCNC(=O)c2ccc3c(c2)NC(=O)/C(=C\c2cccc(C)c2)S3)CC1	70.5*	-7.6	-0.6	x	x	x
O=C(COC(=O)c1cccs1)c1ccc2c(c1)OCCO2	43.2	-4.9	1.6	41.5	0	95.4*
Cc1cc2c(cc1C)C(c1ccccc1Br)CC(=O)N2 (centres undefined)	-7.7	-2.2	-1.0	53.7*	1	0.8
CN(C)CCCN(C(=O)c1cc2cc([N+](=O)[O-])ccc2s1)c1nc2cc3c(cc2s1)OCCO3	91.3*	-7.4	-0.5	x	x	x
C/C(=N\NC(=O)c1c[nH]c2ccccc12)c1ccccn1	20.2	-3.6	-0.9	29.2	0.6	37.5
O=C(Nc1cc(S(=O)(=O)Nc2ccc(Cl)cc2)ccc1O)c1ccc(S(=O)(=O)N2CCCCCC2)cc1	-4.8	-6.5	1.2	11.5	1	-3.5
O=[N+]([O-])c1ccc(S(=O)Cc2ccccc2)c([N+](=O)[O-])c1 (centres undefined)	65.7*	x	-5.1	x	x	x
CC(C)Nc1ncnc2c1cnn2-c1ccccc1	43.0	-4.5	-2.7	x	0.2	78.9*
CCOC(=O)c1sc(NC(=O)c2cc(-c3ccc(C)cc3)nc3ccccc23)c(C#N)c1C	46.6	-6.0	-1.7	19.1	1	3.3
Oc1ccc(/C=N/Nc2ccccc2)cc1	1.2	-2.8	-0.4	8.8	1	-2.2
Cc1ccc(NC(=O)c2sc3ccccc3c2Cl)nc1	70.1*	-3.6	-5.2	39.6	0.2	79.5*
C/C(=N\NC(=O)c1ccccc1O)c1ccc(Br)s1	54.4*	-1.2	-1.3	41.1	0.2	78.7*
CC(C)N1CCc2c(sc(NC(=O)c3ccc([N+](=O)[O-])o3)c2C(N)=O)C1	51.6*	-5.7	-0.4	x	x	x
O=C(N/N=C\c1ccc(Oc2ccccc2)cc1)c1csnn1	4.4	0.3	0.8	8.2	0.8	24.9
O=c1oc2ccccc2cc1-c1csc(Nc2nc3ccc(F)cc3s2)n1	x	-5.5	x	5.9	1	0.7
CNc1ccccc(-c2ccc3cc4c(cc3n2)OCO4)c1=O	16.0	-2.5	2.3	-0.9	0.5	53.3*
Cc1ccc(-n2nc3c(N4CCC(C(=O)NCc5ccccc5C)CC4)nnc(C)c3c2C)cc1	2.3	-4.7	-0.3	x	x	x
C/C(=N\NC(=O)c1cc(C)[nH]n1)c1cccs1	18.3	-3.0	-0.6	6.8	0.4	55.9*
Cc1ccc(C(C)C)c2c1C(c1ccc3c(c1)OCO3)CC(=O)O2 (centres undefined)	-2.9	x	0.2	x	x	x
Cn1nc(C(=O)Nc2ccc3c(c2)OCCO3)cc1C(=O)O	47.0	-4.6	-1.9	30.1	0.4	64.8*
O=[N+]([O-])c1ccccc1S(=O)(=O)N1CCc2ccccc2C1	-2.4	-0.7	-1.4	x	1.1	-5.5
Cc1cc(C(=O)CSc2nncs2)c(C)n1Cc1ccco1	28.7	-4.3	-0.1	8.6	0.3	73.8*
CC(NC(=O)CNC(=O)c1ccc2c(c1)OCO2)c1ccc(S(N)(=O)=O)cc1 (centres undefined)	19.1	-0.3	-3.0	x	x	x
